Screening data as filed in PubChem.
Shown are actives, neighbours in structure and some others; about 1.3% of the full set was active somewhere.
T cell HTS = T cell immune modulators affecting CD8 T cell-vesicle binding. 2C CD8+ T cell-vesicle binding, flow cytometry; stronger effect = lower value. response (vesicle binding), % at 7 µM. 0.068% of 330,000 active;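 active = response, share of CD8 T cells binding vesicles, and their 90th percentile fluorescence all below set limits, cut at about 80% in these data, passing the limit was not always enough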;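 note: values below 100% mean blocked vesicle binding to the CD8+ T cells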
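System: murine 2C transgenic CD8+ T lymphocytes; also added: QL9-loaded Drosophila micro-vesicles; times: binding 1.5 h at 37 °C; measured by: flow cytometry, PE anti-B7-1 (FL2) versus Alexa647 anti-CD8 (FL8), PFA-fixed; control set: Peptide-free naked vesicles (low) and QL9 vesicles with 0.7% DMSO vehicle (high)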
GRK2 inh = inhibitors of human GRK2 displacing RNA aptamer; P25098; bead flow cytometry, FAM-aptamer displacement from GRK2; inhibition of aptamer binding, % at 10 µM; 0.59% of 330,000 active;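 active = inhibition of aptamer binding above 40%, roughly 3 SD of noise, on plates passing a quality check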;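 note: median bead fluorescence of bound FAM aptamer so fluorescent compounds give negative values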
MEX-5 binding = C. elegans MEX-5 TCR-2 RNA binding activity; AID 1832; activity score (negative = inhibition of binding), % at 10 µM; MEX-5/FITC-TCR2 RNA binding, fluorescence polarization; stronger effect = lower value; 0.38% of 300,000 active; Q9XUB2;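 active = inhibition past about -25% in most replicates, and total fluorescence under double the plate's negative control median, limit read from the data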
Target sequence (Q9XUB2 whole entry, looked up): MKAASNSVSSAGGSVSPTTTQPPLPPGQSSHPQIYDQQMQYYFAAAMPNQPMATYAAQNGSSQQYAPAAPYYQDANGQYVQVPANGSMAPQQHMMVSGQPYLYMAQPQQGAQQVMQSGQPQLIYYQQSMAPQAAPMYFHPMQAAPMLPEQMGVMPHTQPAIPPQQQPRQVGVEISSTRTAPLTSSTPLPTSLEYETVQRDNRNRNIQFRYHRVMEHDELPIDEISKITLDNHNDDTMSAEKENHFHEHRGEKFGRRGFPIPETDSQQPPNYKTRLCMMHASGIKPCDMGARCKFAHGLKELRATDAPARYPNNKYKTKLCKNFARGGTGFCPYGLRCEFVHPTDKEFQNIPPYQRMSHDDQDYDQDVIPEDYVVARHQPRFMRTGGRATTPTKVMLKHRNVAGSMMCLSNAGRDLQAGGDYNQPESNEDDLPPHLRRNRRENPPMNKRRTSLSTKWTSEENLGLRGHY
LANA DNA inh = KSHV C-LANA DNA binding inhibition; MBP-C-LANA/FAM-LBS DNA binding, fluorescence polarization; AID 504423; inhibition, % at 9 µM; 0.078% of 340,000 active;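 active = highest replicate inhibition at or above 60% at 9 µM, even if other replicates fall short; inactive = all replicates below 60% inhibition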
Keap1-Nrf2 PPI = inhibitors of human Keap1-Nrf2 protein-protein interaction; Keap1 Kelch-Nrf2 peptide fluorescence polarization, 1536-well; 0.15% of 340,000 active; inhibition, % at 9.4 µM; in the data active = inhibition above about 12%;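 note: human Keap1 Kelch domain with fluorescein labeled Nrf2 9mer peptide probe; higher means more block of Keap1 binding to Nrf2 peptide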
EBV gp42 inh = blocks Epstein-Barr virus glycoprotein 42 binding | Q1HVG2 | Fluorescence polarization binding assay, mP read-out | inhibition, % (tested at 21.74 µM) | 0.42% of 220,000 active; in the data active = inhibition above about 50%
GRK2 CP1 = confirmation of human GRK2 inhibitors displacing RNA aptamer. shares compounds with GRK2 inh. bead-bound GRK2, FAM-aptamer displacement, flow cytometry. aptamer displacement, % at 10 µM. 4% of 2,000 active. AID 504451;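 active = aptamer displacement above 40%, near three times the noise of non-fluorescent compounds, on plates passing quality checks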;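 note: negative values mostly reflect intrinsic compound fluorescence rather than true enhancement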
Aptamer quench SP = aptamer fluorescence quenching in GRK2 counter-screen | AID 504580 | fluorescence response (% of DMSO), % at 10 µM | shares compounds with GRK2 inh | Carboxyfluorescein RNA aptamer on beads, flow cytometry quenching; stronger effect = lower value | 2,000 tested, under 10 active;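 active = compounds that quench the bead-bound fluorescent RNA probe, cutting fluorescence to under half of the solvent control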;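 note: counterscreen run without GRK2 so only probe quenching by compound is measured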
GRK2 confirm 2 = confirmation of human GRK2 inhibitors binding RNA aptamer site; shares compounds with GRK2 inh; bead-bound GRK2, FAM-aptamer displacement, flow cytometry; inhibition of aptamer binding, % at 10 µM; 360 tested, under 10 active;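 active = inhibition of aptamer binding above 40%, about triple the noise seen with nonglowing compounds, on plates passing quality control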;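 note: negative values mostly come from compounds that fluoresce themselves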
FAM quench SP = aptamer fluorescence quenching in GRK2 counter-screen; shares compounds with GRK2 inh; carboxyfluorescein RNA aptamer beads, flow cytometry quenching; stronger effect = lower value; fluorescence response vs DMSO, % at 10 µM; 360 tested, under 10 active;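 active = response vs DMSO under 50%, meaning signal dropped by over half, treated as fluorescence quencher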;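 note: labelled aptamer on streptavidin beads without GRK2 as a quench counter-screen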
Of the large screens only hits and unclear results are named; the others gave an inactive call (follow-up assays come after a bar, where shown).

CCOc1ccc2nc(NC(=O)CCn3cccc3)sc2c1	none | GRK2 CP1 inactive | Aptamer quench SP inactive
Cc1ccc([N+](=O)[O-])cc1NC(=S)NC(=O)c1cccs1	GRK2 inh 62 | GRK2 confirm 2 inactive | FAM quench SP inactive
COc1ccc(OCC(=O)Nc2c3c(nn2C(C)(C)C)CS(=O)(=O)C3)cc1	none (no result: EBV gp42 inh)
COc1ccc(OC)c(-c2oc3ccccc3c(=O)c2O)c1	none
Cc1ccccc1OCC(O)CN1C(=O)c2ccccc2C1=O (stereo unspecified)	none (no result: EBV gp42 inh)
COc1ccc(-c2c(NC(=O)CC(C)C)n(C)c3ccccc3c2=O)cc1OC	GRK2 inh 87.0 (no result: EBV gp42 inh) | GRK2 CP1 inactive | Aptamer quench SP inactive
O=C(CNC(=O)c1ccccc1)N/N=C/c1ccccc1Cl	GRK2 inh 47.0 | GRK2 CP1 inactive | Aptamer quench SP inactive
COc1ccc(Cl)cc1N=Cc1c(O)c2ccccc2oc1=O	none (no result: EBV gp42 inh)
COc1ccc(Cc2nnc(NC(=O)c3cccs3)s2)cc1OC	none
CS(=O)(=O)n1nc(-c2ccc(Cl)cc2)nc1N	none
CC(Sc1ccccc1)C(=O)NN=C1CCCCCC1 (stereo unspecified)	none
COc1ccc(S(=O)(=O)CCC(=O)Nc2ccc(OC)cc2OC)cc1	none | GRK2 confirm 2 inactive | FAM quench SP inactive
CCN(CC)CCOC(=O)C1(c2ccccc2)CCCC1	GRK2 inh 69 | GRK2 CP1 inactive | Aptamer quench SP inactive
COc1cccc(NC(=O)Nc2cccc(C)n2)c1	GRK2 inh 58.0 (no result: EBV gp42 inh) | GRK2 CP1 inactive | Aptamer quench SP inactive
CN(c1ccccc1)S(=O)(=O)c1ccc(C(=O)N2CCCC2)cc1	GRK2 inh 58.0 (no result: MEX-5 binding, EBV gp42 inh) | GRK2 CP1 inactive | Aptamer quench SP inactive
Cn1ccnc1C1CCCCN1Cc1nc(Cc2cccc(C(F)(F)F)c2)no1 (stereo unspecified)	none | GRK2 CP1 inactive | Aptamer quench SP inactive
O=C(NC1CC1)c1cc(Cl)nc2ccccc12	none (no result: T cell HTS, GRK2 inh, MEX-5 binding, EBV gp42 inh)
CCS(=O)(=O)Nc1cc2c3c(c1)CCN3C(=O)CC2	GRK2 inh 45 (no result: EBV gp42 inh) | GRK2 CP1 inactive | Aptamer quench SP inactive
N#C/C(=C\Nc1ccccc1SC(F)(F)F)c1nc(-c2ccccc2)cs1	GRK2 inh 48 | GRK2 CP1 inactive | Aptamer quench SP inactive
COC(=O)[C@H]1[C@H]2C[C@@H]3c4[nH]c5cc(OC)ccc5c4CCN3C[C@H]2C[C@@H](OC(=O)c2cc(OC)c(OC)c(OC)c2)[C@@H]1OC	none (no result: MEX-5 binding, EBV gp42 inh)
O=C(Cc1ccc(Br)cc1)OCC(=O)N1CCc2ccccc2C1	GRK2 inh 46.0 | GRK2 confirm 2 inactive | FAM quench SP inactive
CSc1ccc(/C=N/N2CCN(Cc3ccc(Cl)cc3)CC2)cc1	none
Cc1ccc(C2=NN(C(=O)CCC(=O)O)C(c3cn(-c4ccccc4)nc3-c3ccc(C)cc3)C2)cc1 (stereo unspecified)	none | GRK2 CP1 inactive | Aptamer quench SP inactive
CC1(c2ccc3ccccc3c2)NC(=O)N(CC(=O)N2CCN(c3ccccc3O)CC2)C1=O (stereo unspecified)	none (no result: EBV gp42 inh) | GRK2 CP1 inactive | Aptamer quench SP inactive
O=C(CN1CCN(S(=O)(=O)c2ccccc2)CC1)Nc1ccccc1C(=O)NC1CC1	none (no result: MEX-5 binding, EBV gp42 inh)
CC(OC(=O)c1ccc(NC(=O)CC#N)cc1)C(=O)NC(=O)NC1CCCCC1 (stereo unspecified)	none (no result: EBV gp42 inh)
COc1ccc(S(=O)(=O)CCC(=O)NCCc2cccc(C)c2)cc1	none
COc1ccccc1CNC(=O)COC(=O)c1cc(-c2ccco2)nc2ccccc12	GRK2 inh 49 | GRK2 CP1 inactive | Aptamer quench SP inactive
COc1ccccc1NC(=O)N1CCC(c2nc3cc(C)c(C)cc3[nH]2)CC1	none | GRK2 CP1 inactive | Aptamer quench SP inactive
